We go through 2 substances from ChEMBL document CHEMBL1121571, “Cytotoxic and antitumor properties of bleomycin and several of its metal complexes” (J Med Chem, 1980).

Common to all, as to type: functional, organism-based
The species entered for assay [1] is Mus musculus. Description: Tested for the inhibition of DNA synthesis against blenoxane at 4 nm of drug/mg of cell protein in mice. Details: scale not given: the % may be the effect or the level left. An outline of the steps:
(§1)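 Culture-adapted Ehrlich cells were incubated 60 min with […] (4 nmol/mg cell protein) in the presence of serum. [³H]dThd incorporation into DNA was measured at the end of the 60 min. Values are expressed relative to untreated control.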

The species entered for assay [2] is Mus musculus. The assay can be described thus: Tested for the inhibition of DNA synthesis against blenoxane at 10 nm of drug/mg of cell protein in mice. The arrangement: scale not given: the % may be the effect or the level left. An outline of the steps: (§2)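 Ehrlich ascites cells from a donor mouse, in fresh MEM at 5 × 10⁶ cells/mL, were exposed to drug for 60 min at 37 °C with gentle shaking. They were then washed once, resuspended in fresh MEM and given [³H]thymidine (final thymidine about 8.6 × 10⁻⁸ M) for 20 min. DNA synthesis was read as perchloric acid-precipitable label. Values are % of control ± SD over three trials.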

The species entered for assay [3] is Mus musculus. Description: Tested for the inhibition of DNA synthesis against blenoxane at 80 nm of drug/mg of cell protein in mice. The arrangement: scale not given: the % may be the effect or the level left. The method, boiled down:
as §2

For assay [4], the species on record is Mus musculus. The assay can be described thus: Tested for the thymidine uptake against blenoxane at 80 nm of drug/mg of cell protein in mice. An outline of the steps:
as §2

Assay [5] is filed under the species Mus musculus. The assay can be described thus: Tested for the thymidine uptake against blenoxane at 10 nm of drug/mg of cell protein in mice. The method, boiled down: as §2
The species named for assay [6] is Mus musculus. Description: Tested for the thymidine uptake against blenoxane at 40 nm of drug/mg of cell protein in mice. An outline of the steps: as §2
The species entered for assay [7] is Mus musculus. The assay can be described thus: Tested for the thymidine uptake against blenoxane at 4 nm of drug/mg of cell protein in mice.
For assay [8], the species on record is Mus musculus. Description: Tested for the inhibition of DNA synthesis against blenoxane at 40 nm of drug/mg of cell protein in mice. Details: scale not given: the % may be the effect or the level left. The method, boiled down:
as §2

The species entered for assay [9] is Mus musculus. Description: Tested for the inhibition of DNA synthesis against cu-blenoxane at 40 nm of drug/mg of cell protein in mice. Details: scale not given: the % may be the effect or the level left. An outline of the steps: as §2
Assay [10] is filed under the species Mus musculus. Description: Tested for the inhibition of DNA synthesis against cu-blenoxane at 80 nm of drug/mg of cell protein in mice. The arrangement: scale not given: the % may be the effect or the level left. The method, boiled down:
as §2

The species named for assay [11] is Mus musculus. The assay can be described thus: Tested for the thymidine uptake against cu-blenoxane at 10 nm of drug/mg of cell protein in mice. An outline of the steps:
as §2

The species named for assay [12] is Mus musculus. Description: Tested for the thymidine uptake against cu-blenoxane at 4 nm of drug/mg of cell protein in mice.
For assay [13], the species on record is Mus musculus. Description: Tested for the thymidine uptake against cu-blenoxane at 40 nm of drug/mg of cell protein in mice. An outline of the steps:
as §2

For assay [14], the species on record is Mus musculus. Description: Tested for the inhibition of DNA synthesis against cu-blenoxane at 4 nm of drug/mg of cell protein in mice. The arrangement: scale not given: the % may be the effect or the level left. An outline of the steps: as §1
The species named for assay [15] is Mus musculus. The assay can be described thus: Tested for the thymidine uptake against cu-blenoxane at 80 nm of drug/mg of cell protein in mice. The method, boiled down: as §2
The species named for assay [16] is Mus musculus. The assay can be described thus: Tested for the inhibition of DNA synthesis against cu-blenoxane at 10 nm of drug/mg of cell protein in mice. The arrangement: scale not given: the % may be the effect or the level left. The method, boiled down: as §2

As to BLEOMYCIN, the Control in the assay listed under Mus musculus [1] was 67.9%; in the assay filed under Mus musculus [2], 66.1%; in the assay filed under Mus musculus [3], 40.1%; in the assay listed under Mus musculus [4], 61.9%; in the assay listed under Mus musculus [5] it was 79.1%; in the assay listed under Mus musculus [6], 69.8%. Also, the results for the Control in the assay listed under Mus musculus [7] and in the assay listed under Mus musculus [8] were 86% and 56.4%, respectively.

For the substance cu-blenoxane, the Control turned out to be 55.3% in the assay filed under Mus musculus [9]; 51.3% in the assay filed under Mus musculus [10]; 83.5% in the assay filed under Mus musculus [11]; 94.9% in the assay listed under Mus musculus [12]; 71.2% in the assay listed under Mus musculus [13]; 86.8% in the assay filed under Mus musculus [14]. The figures for the Control in the assay listed under Mus musculus [15] and in the assay listed under Mus musculus [16] were 68.4% and 61.5%, respectively.
